In ChEMBL document CHEMBL1158691, “Brevicompanine C, cyclo-(D-Ile-L-Trp), and cyclo-(D-Leu-L-Trp), plant growth regulators from Penicillium brevi-compactum” (2005):
Calls of active or inactive are those of the source. The rule behind the calls is not given here.

Tests used:
Lactuca sativa [1] = assay: Inhibition of hypocotyl elongation of lettuce seedlings at 100 mg/L after 4 days under 100 uE/m'2 light relative to control; assay type: functional
Outline: (§1)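 Lactuca sativa cv. Kingcisco seeds sown on filter paper wetted with deionized water, 1 day at 24 °C in continuous light (100 μE/m² s). Uniform seedlings (radicles 2 mm) moved to small dishes on filter paper with 1 mL deionized water containing test compound, kept 4 days at 24 °C in continuous light. Hypocotyl and root lengths measured; mean compared with untreated control; triplicate experiments.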

Lactuca sativa [2] = assay: Induction of root elongation in lettuce seedlings at 100 mg/L after 4 days under 100 uE/m'2 light relative to control; assay type: functional; outline: as §1
Lactuca sativa [3] = assay: Induction of root elongation in lettuce seedlings at 1 to 100 mg/L after 4 days under 100 uE/m'2 light; assay type: functional, organism-based; outline: as §1
Lactuca sativa [4] = assay: Inhibition of root elongation in lettuce seedlings at 1 to 100 mg/L after 4 days under 100 uE/m'2 light; assay type: functional, organism-based; outline: as §1
Lactuca sativa [5] = assay: Inhibition of hypocotyl elongation in lettuce seedlings at 1 to 100 mg/L after 4 days under 100 uE/m'2 light relative to control; assay type: functional, organism-based; outline: as §1
Lactuca sativa [6] = assay: Induction of hypocotyl elongation in lettuce seedlings at 100 mg/L after 4 days under 100 uE/m'2 light; assay type: functional; outline: as §1
Lactuca sativa [7] = assay: Induction of hypocotyl elongation in lettuce seedlings at 1 mg/L after 4 days under 100 uE/m'2 light; assay type: functional; outline: as §1
Lactuca sativa [8] = assay: Induction of hypocotyl elongation in lettuce seedlings at 10 mg/L after 4 days under 100 uE/m'2 light; assay type: functional; outline: as §1

Structure (SMILES) | Activity (Lactuca sativa [1]) | Activity (Lactuca sativa [2]) [%] | Activity (Lactuca sativa [3]) | Activity (Lactuca sativa [4]) | Activity (Lactuca sativa [5]) | inhibition at 100 µg/mL (Lactuca sativa [1]; 96 h) [%] | Activity (Lactuca sativa [6]) [%] | Activity (Lactuca sativa [7]) [%] | Activity (Lactuca sativa [8]) [%]
CC(C)C[C@H]1NC(=O)[C@H](Cc2c[nH]c3ccccc23)NC1=O | inactive | 164 | Active | – | – | – | – | – | –
CC[C@H](C)[C@H]1NC(=O)[C@H](Cc2c[nH]c3ccccc23)NC1=O | inactive | 167 | Active | – | – | – | – | – | –
O=C(O)Cc1c[nH]c2ccccc12 | – | – | – | Active | Active | – | – | – | –
C=CC(C)(C)[C@@]12C[C@H]3C(=O)N[C@H](C(C)C)C(=O)N3[C@@H]1Nc1ccccc12 [BREVICOMPANINE] | – | 212 | Active | – | – | 46 | – | – | –
C=C1C[C@]23C[C@@]1(O)CC[C@H]2[C@@]12C=C[C@H](O)[C@](C)(C(=O)O1)C2[C@@H]3C(=O)O (stereo partly specified) [GIBBERELLINE] | – | 164 | Active | – | – | – | 433 | 433 | 433
